Most compounds without a hit are left out; they make up all but 2.4% or so of the library.
MC4R antagonist = human MC4R antagonism in cAMP assay. P32245. MC4R-expressing cells, MTII-stimulated cAMP, LANCE TR-FRET. inhibition, % at 6.5 µM. hit rate 0.48% among 360,000. AID 540295;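 active = inhibition above its plate's cutoff, the mean of tested wells on that plate plus 3 SD, cut at about 29% in these data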;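 note: 0% = Melanotan II alone and 100% = Melanotan II plus saturating MCL0020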
Target sequence (P32245 whole entry, looked up): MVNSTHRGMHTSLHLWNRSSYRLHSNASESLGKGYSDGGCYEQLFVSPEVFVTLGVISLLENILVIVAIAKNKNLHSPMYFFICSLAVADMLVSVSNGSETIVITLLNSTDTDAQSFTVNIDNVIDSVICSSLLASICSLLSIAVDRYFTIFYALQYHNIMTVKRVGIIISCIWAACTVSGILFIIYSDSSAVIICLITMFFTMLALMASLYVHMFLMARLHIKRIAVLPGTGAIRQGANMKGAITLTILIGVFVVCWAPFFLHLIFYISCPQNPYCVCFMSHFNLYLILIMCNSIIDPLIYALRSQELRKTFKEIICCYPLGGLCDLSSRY
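Material – human MC4R-expressing U2OS cells · Repeats – no replicates · Detection – TR-FRET with Eu-cAMP and labeled anti-cAMP, 671 nm · Times – compound 30 min, challenge 1 h, detection 1 h · Compound – single nominal compound dose of 6.5 µM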
OPRM1-OPRD1 inv = mu-delta opioid heterodimer inverse agonism; hit rate 0.21% among 340,000; cell-based MOR-DOR heterodimer luminescence; inhibition, % at 9.3 µM; in the data active = inhibition above about 22%, passing the limit was not always enough;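 note: 0% = cells with DMSO and 100% = wells without cells with DMSO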
HTR5A inv ag = HTR5A inverse agonism, opioid heterodimer counter-screen; P47898; inhibition, % at 9.3 µM; HTR5A cell line, luminescence; hit rate 0.083% among 340,000; in the data active = inhibition mostly above about 23%, no sharp cut-off; inactive = mostly below about 18%;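 note: 0% = cells with DMSO and 100% = no-cell wells with DMSO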
Target sequence (P47898 whole entry, looked up): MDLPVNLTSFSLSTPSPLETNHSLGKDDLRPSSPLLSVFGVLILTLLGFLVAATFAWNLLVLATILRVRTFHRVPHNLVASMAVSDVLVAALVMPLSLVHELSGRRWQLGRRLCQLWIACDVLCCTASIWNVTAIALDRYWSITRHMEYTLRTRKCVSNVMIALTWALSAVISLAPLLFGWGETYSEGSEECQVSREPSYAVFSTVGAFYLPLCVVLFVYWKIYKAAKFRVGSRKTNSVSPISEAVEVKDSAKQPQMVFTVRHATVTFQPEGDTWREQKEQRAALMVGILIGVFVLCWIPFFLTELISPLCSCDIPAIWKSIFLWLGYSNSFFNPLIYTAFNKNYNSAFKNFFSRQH
HTR5A ag ctr = HTR5A agonism, opioid heterodimer counter-screen | activation, % at 9.3 µM | HTR5A agonist assay, luminescence, cell-based | hit rate 0.61% among 340,000 | AID 504692; in the data active = activation mostly above about 9.5%, no sharp cut-off; inactive = mostly below about 7.6%;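 note: 0% = cells with vehicle only and 100% = reference agonist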
MC4R ag barr = activates human MC4R beta-arrestin recruitment; P32245; U2OS MC4R beta-arrestin complementation, luminescence; percent of melanotan II response, DMSO zero; activation, % at 8.9 µM; hit rate 0.98% among 360,000;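 active = activation above a per-plate cutoff, the mean activation of sample wells on that plate plus 3 SD, cut at about 8% in these data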
MOR-DOR ag = agonists of human mu-delta opioid receptor heterodimerization; activation, % at 9.3 µM; cells, OPRM1-OPRD1 heterodimerization, luminescence; P35372+P41143; hit rate 0.3% among 340,000; AID 504326; in the data active = activation above about 18%;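 note: 0% = vehicle-treated cells and 100% = reference agonist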
MC4R barr ag = human MC4R beta-arrestin agonism confirmation | AID 602192 | activation, % at 8.9 µM | U2OS MC4R beta-arrestin recruitment, luminescence; scaled DMSO 0%, Melanotan II 100% | hit rate 31% among 2,400 | shares compounds with MC4R ag barr;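 active = mean activation across replicates above the hit cutoff set in the earlier primary screen, cut at about 8% in these data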
MOR-DOR barr ag = activates mu-delta opioid heterodimer, MC4R agonist counter-screen; U2OS PathHunter beta-arrestin, beta-gal luminescence; percent of deltorphin B response, DMSO zero; shares compounds with MC4R ag barr; activation, % at 9.2 µM; hit rate 5.8% among 2,400;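 active = mean activation across replicates exceeds the hit threshold derived in the earlier primary screen, cut at about 18% in these data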;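 note: 100% = deltorphin B at 0.9 µM final and 0% = DMSO alone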
* marks the source's active call; other numbers are inactive results; x = not tested or not shown.

SMILES	MC4R antagonist	OPRM1-OPRD1 inv	HTR5A inv ag	HTR5A ag ctr	MC4R ag barr	MOR-DOR ag	MC4R barr ag	MOR-DOR barr ag
Cc1cc(C)c(/C=N/NC(=O)c2nnn(-c3nonc3N)c2CN2CCC(C)CC2)c(C)c1	15.3	-10.8	-22.4	8.4	17.4*	2.0	15.5*	4.8
O=C1CCc2cc(S(=O)(=O)N3CCN(c4ccc(F)cc4)CC3)cc3c2N1CC3	-4.0	5.9	2.3	-0.8	12.6*	-1.1	3.5	4.4
O=C(COC(=O)c1ccc2c(c1)OCO2)Nc1ncc(Cl)cc1Cl	9.4	12.1	12.1	-2.4	-1.9	-1.7	x	x
N#Cc1c(N)c(C#N)c(-c2ccc3c(c2)OCO3)c2c1CCCC2	5.3	-41.7	-11.1	-1.0	10.3*	7.6	1.5	4.0
O=c1[nH]cnc2c1ncn2[C@@H]1O[C@H](COS(=O)(=O)O)[C@@H](O)[C@H]1O	18.9	8.6	6.9	0.0	-0.2	-1.6	x	x
Nc1c(-c2ccccn2)cnn1-c1nc(-c2ccc(F)cc2)cs1	-0.6	-19.0	-14.9	5.5	9.7*	3.6	4.3	2.4
COc1ccc(NC(=O)NNS(=O)(=O)c2ccc(OC)c(OC)c2)c(OC)c1	2.4	-6.0	-7.4	2.9	0.6	1.5	x	x
Cc1ccc(OC(=O)c2cccc([N+](=O)[O-])c2)c(-n2nc3ccccc3n2)c1	8.5	14.9	5.8	-2.2	14.3*	-2.5	-3.1	2.7
Cc1ccc2nc(-c3ccccc3)cc(C(=O)NCC3CCCO3)c2c1 (stereo unspecified)	5.6	x	x	x	-1.3	x	x	x
COc1ccc(NC(=O)CCCCCN2C(=O)c3cccc([N+](=O)[O-])c3C2=O)c(OC)c1	15.7	-16.9	-0.3	0.1	0.3	3.4	x	x
COC(=O)c1ccc2c(=O)[nH]c(CSc3nc(-c4ccc(F)cc4)cs3)nc2c1	14.3	7.1	-7.2	3.5	10.4*	-1.3	-1.3	1.1
O=c1oc2ccccc2cc1-c1cn2cccnc2n1	-0.5	2.8	-8.6	7.9	0.6	-0.5	x	x
O=C(Nc1ccc([N+](=O)[O-])cc1NC(=O)c1ccccc1)c1ccccc1	19.3	-16.2	-5.5	1.4	4.5	3.2	x	x
O=C(CNC(=S)NC(=O)c1cccc([N+](=O)[O-])c1)c1ccccc1	4.6	-10.7	-14.6	1.4	11.0*	1.6	-1.0	1.8
CCc1ccc(C2NC(=S)NC3=C2C(=O)CC(C)(C)C3)cc1 (stereo unspecified)	7.1	3.2	20.9	0.6	-0.3	-0.6	x	x
CCc1ccc(NC(=O)CSc2nc3ccsc3c(=O)n2CCCCCC(=O)O)cc1	24.8	9.2	11.8	-4.8	1.7	-1.8	x	x
CC(=O)NS(=O)(=O)c1ccc(NC(=O)[C@@H]2CCCN2S(=O)(=O)c2ccc(Cl)cc2)cc1	1.6	5.8	9.8	-3.9	0.6	-1.5	x	x
Clc1ccc(-c2nnc(-c3ccc4ccccc4c3)o2)cc1	5.9	3.1	7.2	-2.0	1.4	-0.6	x	x
CC1(C)C(CSc2nc3ccccc3[nH]2)C1(Cl)Cl (stereo unspecified)	-1.4	-1.0	13.4	1.5	0.2	0.2	x	x
CCC(C)NC(=O)c1c(N)n(/N=C/c2cccnc2)c2nc3ccccc3nc12 (stereo unspecified)	9.8	7.0	-31.2	1.6	13.4*	-1.4	27.8*	6.0
CC(C)NC(=O)CN1CCN(Cc2nc(C(c3ccccc3)c3ccccc3)no2)CC1	3.4	12.3	9.1	-3.5	-2.5	-2.6	x	x
COC(=O)C1=C(C)N(CC2CC2)C(=NCc2cccc(C(F)(F)F)c2)N[C@H]1c1ccccc1	6.5	-23.6	11.5	6.2	4.9	4.1	x	x
COc1ccc(/C=N\NC(=O)c2cc(OCC(F)(F)F)ccc2OCC(F)(F)F)cc1	-1.4	-79.8	0.8	-0.3	10.7*	15.9	5.7	7.1
COC(=O)c1c(NC(=O)CN2CCN(Cc3ccc4c(c3)OCO4)CC2)sc(C)c1C	12.7	-10.4	-1.7	0.6	9.6*	2.4	7.7	12.6
Cn1c(SCC(=O)N/N=C/c2ccccn2)nnc1-c1ccccc1	13.9	14.2	-16.6	6.4	-0.5	-2.9	x	x
SMILES	MC4R antagonist	OPRM1-OPRD1 inv	HTR5A inv ag	HTR5A ag ctr	MC4R ag barr	MOR-DOR ag	MC4R barr ag	MOR-DOR barr ag
Cc1ccc(CNC(=O)N[C@@H](Cc2ccccc2)C(=O)O)cc1	16.3	10.7	-41.4	-2.7	-1.5	-2.0	x	x
COc1ccc(-n2nnnc2S(=O)(=O)Cc2ccc(C(=O)O)cc2)cc1	8.9	24.0	17.0	-3.6	-1.4	-5.3	x	x
CC(=O)NS(=O)(=O)c1ccc(NC(=O)COc2ccc(C(=O)c3ccccc3)cc2)cc1	13.8	19.4	16.4	-1.8	-4.0	-3.8	x	x
CCOC(=O)c1c(-c2ccc(C)o2)csc1NC(=O)COC(=O)c1ccc(NC(N)=O)cc1	25.7	-8.3	-22.8	10.8	23.7*	1.4	6.1	3.1
O=C1C=C(C#Cc2ccccc2)C[C@@H](c2ccc(F)cc2)C1	12.3	x	x	x	-1.4	x	x	x
COc1cc(NC(=O)c2ccc3c(c2)OCO3)c2ncccc2c1	8.0	-35.5	12.8	0.8	10.5*	6.0	1.9	1.4
Cc1ccccc1Cn1cccc1/C=C1/C(=N)N2C=CSC2=NC1=O	0.9	3.0	-20.8	7.4	13.9*	-0.6	2.5	1.7
O=C1/C(=C/c2cccc([N+](=O)[O-])c2)CCc2ccccc21	-6.0	-27.6	-4.2	7.5	1.7	4.4	x	x
C=C1[C@@H](OC(C)=O)C=C[C@@]2(C)C=CC(=O)[C@@](C)(OC(C)=O)[C@@H]2[C@@H](OC(C)=O)[C@]2(O)[C@@H](C)C(=O)O[C@H]2[C@H]1Cl	6.4	x	x	x	-0.6	x	x	x
CC(=O)Oc1c(Br)cc(N(C(C)=O)S(=O)(=O)c2ccccc2)c2ccccc12	-3.8	-61.2	14.0	-3.7	0.8	12.4	x	x
Clc1ccc(-c2cc(COc3ccc4ccccc4c3)no2)cc1	10.1	-8.1	-0.8	0.9	2.4	1.4	x	x
CCNC(=S)N/N=C/c1cc(Br)cc(Br)c1OC	23.6	-31.9	-20.7	-0.5	11.6*	5.8	1.7	7.7
COc1ccc(N2C(=O)c3ccccc3NC2c2ccc(OC)c(CSc3ccccn3)c2)cc1 (stereo unspecified)	2.5	-48.0	11.5	1.3	-0.5	8.2	x	x
O=C(CSc1nnc(-c2cccs2)o1)N1CCOCC1	2.7	-62.3	0.5	2.2	17.9*	11.0	-1.1	1.4
CCOC(=O)c1c(C)[nH]c(C(=O)Cn2nnc(-c3ccc(Cl)cc3)n2)c1C	10.3	-8.7	-15.7	4.3	18.4*	1.6	10.6*	4.6
COc1cc(NC(=O)c2cc3c(=O)n(C)c4ccccc4c3n2C)cc(OC)c1OC	2.8	-64.1	-16.1	6.1	30.7*	12.9	0.7	7.0

High-throughput results as filed in PubChem.
